From ChEMBL document CHEMBL1139395 (J Med Chem, 2008)
Values after ≈ are worked out from the molar mass of the structure shown.

Assays:
Streptococcus pneumoniae [1] = assay: Antibacterial activity against Streptococcus pneumoniae ATCC 10015; type: functional
[2] = Inhibition of Escherichia coli topoisomerase 4
Streptococcus pneumoniae [3] = assay: Antibacterial activity against Streptococcus pneumoniae ATCC 6303-infeceted Sprague-Dawley rat assessed as reduction in lung bacterial density at 50 mg/kg, po administered twice at 18 and 26 hrs after bacterial challenge measured at 72 hrs postinfection; type: functional
Outline: (§1)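 Male Sprague-Dawley rats (185-224 g), anesthetized, infected intratracheally with 0.2 mL (0.9 × 10⁷ CFU) S. pneumoniae ATCC 6303 serotype 3 grown overnight in enriched broth. Oral dosing in D5W at 18 and 26 h postinfection, 10 per group. Lungs homogenized for CFU at 72 h; mean log₁₀ CFU ± SEM against vehicle controls.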

Streptococcus pneumoniae [4] = assay: Antibacterial activity against Streptococcus pneumoniae ATCC 6303-infeceted Sprague-Dawley rat assessed as reduction in lung bacterial density at 25 mg/kg, po administered twice at 18 and 26 hrs after bacterial challenge measured at 72 hrs postinfection; type: functional; outline: as §1
Staphylococcus aureus [5] = assay: Antibacterial activity against Staphylococcus aureus ATCC 29213-infected Sprague-Dawley rat assessed as reduction in bacterial density in thigh tissue at 50 mg/kg, iv administered 2 hrs after bacterial challenge measured at 8 hrs postinfection; type: functional
Outline: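 Neutropenic male Sprague-Dawley rats (175-200 g); cyclophosphamide ip 150 mg/kg at day -4 and 50 mg/kg at day -1. Infection was 0.2 mL of 1 × 10⁷ CFU/mL S. aureus ATCC 29213 in saline, im into the thigh. Single iv tail-vein bolus at 2 h postinfection, D5W vehicle. Thighs homogenized for CFU 6 h post-dose; 0 h controls taken at 2 h. Mean log₁₀ CFU ± SEM; one-way ANOVA with Dunnett's test.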

Staphylococcus aureus [6] = assay: Antibacterial activity against Staphylococcus aureus ATCC 29213 in presence of human serum; type: functional
Outline: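 Broth microdilution MIC per CLSI methods (modified), with human serum added to the liquid medium at a final 50% for S. aureus ATCC 29213.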

[7] = Inhibition of Escherichia coli DNA gyrase
Streptococcus pneumoniae [8] = assay: Antibacterial activity against Streptococcus pneumoniae ATCC 6303; type: functional
[9] = Clearance in Sprague-Dawley rat; type: ADME, organism-based; conditions: in vivo
Haemophilus influenzae = assay: Antibacterial activity against Haemophilus influenzae ATCC 51907; type: functional
DNA gyrase = DNA gyrase (Staphylococcus aureus, UniProt P0A0K8+P20831); assay: Inhibition of Staphylococcus aureus DNA gyrase; type: protein-complex assay
DNA gyrase, sequence (P0A0K8 whole entry): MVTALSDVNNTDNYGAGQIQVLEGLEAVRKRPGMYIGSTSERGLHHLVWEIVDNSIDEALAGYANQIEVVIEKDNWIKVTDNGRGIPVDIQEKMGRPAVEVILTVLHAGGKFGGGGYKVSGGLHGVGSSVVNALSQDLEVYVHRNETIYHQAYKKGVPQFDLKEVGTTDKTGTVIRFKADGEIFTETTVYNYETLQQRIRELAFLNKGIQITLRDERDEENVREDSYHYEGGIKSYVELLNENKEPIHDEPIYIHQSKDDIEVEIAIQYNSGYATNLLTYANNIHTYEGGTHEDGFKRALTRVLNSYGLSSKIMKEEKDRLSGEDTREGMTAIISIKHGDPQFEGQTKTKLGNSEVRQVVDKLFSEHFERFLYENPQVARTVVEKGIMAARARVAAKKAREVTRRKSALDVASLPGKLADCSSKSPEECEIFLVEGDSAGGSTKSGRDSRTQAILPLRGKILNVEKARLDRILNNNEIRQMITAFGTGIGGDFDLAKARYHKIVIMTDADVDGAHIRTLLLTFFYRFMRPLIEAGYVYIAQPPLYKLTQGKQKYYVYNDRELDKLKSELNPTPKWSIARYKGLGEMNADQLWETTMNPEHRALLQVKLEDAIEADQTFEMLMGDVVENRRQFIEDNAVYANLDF
DNA gyrase, sequence (P20831 whole entry): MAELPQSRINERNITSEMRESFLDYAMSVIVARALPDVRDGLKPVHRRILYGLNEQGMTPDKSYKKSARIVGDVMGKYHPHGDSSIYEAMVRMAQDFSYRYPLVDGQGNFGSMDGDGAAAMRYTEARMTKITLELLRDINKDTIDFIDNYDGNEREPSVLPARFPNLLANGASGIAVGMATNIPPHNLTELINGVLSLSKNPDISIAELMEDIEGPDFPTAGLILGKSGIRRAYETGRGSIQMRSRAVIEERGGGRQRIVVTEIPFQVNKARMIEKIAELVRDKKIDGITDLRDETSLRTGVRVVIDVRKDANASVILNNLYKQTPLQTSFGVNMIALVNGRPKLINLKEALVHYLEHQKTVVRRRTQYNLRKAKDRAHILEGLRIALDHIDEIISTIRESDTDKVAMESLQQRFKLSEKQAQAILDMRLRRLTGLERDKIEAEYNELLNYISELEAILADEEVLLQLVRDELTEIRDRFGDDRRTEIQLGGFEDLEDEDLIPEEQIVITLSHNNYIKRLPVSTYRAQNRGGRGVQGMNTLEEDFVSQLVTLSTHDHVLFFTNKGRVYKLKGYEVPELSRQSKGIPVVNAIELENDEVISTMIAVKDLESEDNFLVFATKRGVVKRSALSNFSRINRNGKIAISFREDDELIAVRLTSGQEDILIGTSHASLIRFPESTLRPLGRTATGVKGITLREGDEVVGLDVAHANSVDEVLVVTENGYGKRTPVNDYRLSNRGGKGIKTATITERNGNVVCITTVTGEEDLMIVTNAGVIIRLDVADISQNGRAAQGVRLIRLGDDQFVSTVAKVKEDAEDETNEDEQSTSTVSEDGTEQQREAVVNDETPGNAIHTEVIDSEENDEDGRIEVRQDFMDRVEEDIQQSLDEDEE

[10] = Volume of distribution at steady state in Sprague-Dawley rat; type: ADME, organism-based; conditions: in vivo, read-out: Vdss
Staphylococcus aureus [11] = assay: Antibacterial activity against Staphylococcus aureus ATCC 29213 in absence of human serum; type: functional
[12] = Bioavailability in Sprague-Dawley rat; type: ADME, organism-based; conditions: in vivo
[13] = Half life in Sprague-Dawley rat; type: ADME, organism-based; conditions: in vivo

SMILES | MIC (Streptococcus pneumoniae [1]) | Ki [2] | log10cfu (Streptococcus pneumoniae [3]) | log10cfu (Streptococcus pneumoniae [4]) | log10cfu (Staphylococcus aureus [5]) | MIC (Staphylococcus aureus [6]) | Ki [7] | MIC (Streptococcus pneumoniae [8]) | clearance [9] | MIC (Haemophilus influenzae) | Ki (DNA gyrase) | Vd [10] | MIC (Staphylococcus aureus [11]) | bioavailability [12] | half-life [13]
CCNC(=O)Nc1nc2cc(-c3cccnc3)cc(-c3ncccc3F)c2[nH]1 | 0.004 µg/mL (≈ 0.0106 µM) | 23 nM | 5.6 | 4.8 | 1.5 | 0.5 µg/mL | < 4 nM | 0.008 µg/mL (≈ 0.0213 µM) | 14.4 mL/min/kg | 1 µg/mL (≈ 2.66 µM) | 14 nM | 1.6 L/kg | 0.031 µg/mL (≈ 0.0824 µM) | 88.4% | 42 min
CCNC(=O)Nc1nc2cc(-c3cnc(OC)nc3)c(OC)cc2[nH]1 | 0.125 µg/mL (≈ 0.365 µM) | 680 nM | – | – | – | 8 µg/mL | 15 nM | – | – | 4 µg/mL (≈ 11.7 µM) | 44 nM | – | 2 µg/mL (≈ 5.84 µM) | – | –
CCOC(=O)Nc1nc2cc(/C=C/c3ccc(O)cc3)ccc2[nH]1 | > 16 µg/mL | > 60000 nM | – | – | – | > 16 µg/mL | 20000 nM | – | – | > 16 µg/mL | 2000 nM | – | > 16 µg/mL | – | –
CCNC(=O)Nc1nc2cc(-n3cnc(C(=O)NC4CC4)c3)c(F)cc2[nH]1 | 0.063 µg/mL (≈ 0.17 µM) | 78 nM | – | – | – | 8 µg/mL | < 4 nM | – | – | 4 µg/mL (≈ 10.8 µM) | 10 nM | – | 4 µg/mL (≈ 10.8 µM) | – | –
CCNC(=O)Nc1nc2cc(-c3cccnc3)c(F)cc2[nH]1 | 0.25 µg/mL (≈ 0.835 µM) | 680 nM | – | – | – | 16 µg/mL | 33 nM | – | – | 16 µg/mL (≈ 53.5 µM) | 38 nM | – | 1 µg/mL (≈ 3.34 µM) | – | –
CCNC(=O)Nc1nc2cc(-c3cccnc3)c(C)cc2[nH]1 | 0.5 µg/mL (≈ 1.69 µM) | 1400 nM | – | – | – | > 16 µg/mL | 61 nM | – | – | 16 µg/mL (≈ 54.2 µM) | 85 nM | – | 16 µg/mL (≈ 54.2 µM) | – | –
CCNC(=O)Nc1nc2cc(-c3cccnc3)ccc2[nH]1 | 2 µg/mL (≈ 7.11 µM) | 2300 nM | – | – | – | > 16 µg/mL | 81 nM | – | – | 16 µg/mL (≈ 56.9 µM) | 130 nM | – | 16 µg/mL (≈ 56.9 µM) | – | –
CCNC(=O)Nc1nc2cc(-c3ccccc3)ccc2[nH]1 | > 16 µg/mL | 9500 nM | – | – | – | > 16 µg/mL | 400 nM | – | – | > 16 µg/mL | 470 nM | – | > 16 µg/mL | – | –
CCNC(=O)Nc1nc2cc(-c3cccnc3)c(OC)cc2[nH]1 | 2 µg/mL (≈ 6.42 µM) | 3500 nM | – | – | – | > 16 µg/mL | 130 nM | – | – | > 16 µg/mL | 190 nM | – | 16 µg/mL (≈ 51.4 µM) | – | –
CCNC(=O)Nc1nc2cc(-c3cccnc3)c(N3CCCCC3)cc2[nH]1 | 2 µg/mL (≈ 5.49 µM) | 3300 nM | – | – | – | > 16 µg/mL | 120 nM | – | – | > 16 µg/mL | 81 nM | – | 16 µg/mL (≈ 43.9 µM) | – | –
CCNC(=O)Nc1nc2cc(-c3cncnc3)cc(-n3cccn3)c2[nH]1 | < 0.008 µg/mL | 58 nM | – | – | – | 0.25 µg/mL | < 4 nM | – | – | 0.25 µg/mL (≈ 0.718 µM) | 16 nM | – | 0.031 µg/mL (≈ 0.089 µM) | – | –
CCNC(=O)Nc1nc2cc(-n3cnc(C(=O)NC4CC4)c3)cc(-n3cccn3)c2[nH]1 | 0.003 µg/mL (≈ 0.00715 µM) | 12 nM | – | – | – | 4 µg/mL | < 4 nM | – | – | 0.25 µg/mL (≈ 0.596 µM) | 10 nM | – | 0.5 µg/mL (≈ 1.19 µM) | – | –
CCNC(=O)Nc1nc2cc(-c3cccnc3)cc(-c3ccccn3)c2[nH]1 | 0.004 µg/mL (≈ 0.0112 µM) | 14 nM | – | – | – | 2 µg/mL | < 4 nM | – | – | 2 µg/mL (≈ 5.58 µM) | 7 nM | – | 0.031 µg/mL (≈ 0.0865 µM) | – | –
CCNC(=O)Nc1nc2cc(-c3cccnc3)cc(-c3cccnc3)c2[nH]1 | 0.5 µg/mL (≈ 1.4 µM) | 1300 nM | – | – | – | 16 µg/mL | 6 nM | – | – | > 16 µg/mL | 17 nM | – | 4 µg/mL (≈ 11.2 µM) | – | –
CCNC(=O)Nc1nc2cc(-c3cccnc3)cc(OCc3ccccc3)c2[nH]1 | 1 µg/mL (≈ 2.58 µM) | 390 nM | – | – | – | > 16 µg/mL | 18 nM | – | – | > 16 µg/mL | 35 nM | – | 2 µg/mL (≈ 5.16 µM) | – | –
CCNC(=O)Nc1nc2cc(-c3cccnc3)cc(C(=O)OC)c2[nH]1 | 0.016 µg/mL (≈ 0.0471 µM) | 35 nM | – | – | – | 0.5 µg/mL | < 4 nM | – | – | 0.5 µg/mL (≈ 1.47 µM) | 8 nM | – | 0.063 µg/mL (≈ 0.186 µM) | – | –
CCNC(=O)Nc1nc2cc(-c3cccnc3)cc(-n3cccn3)c2[nH]1 | 0.008 µg/mL (≈ 0.023 µM) | 46 nM | – | – | – | 4 µg/mL | < 4 nM | – | – | 1 µg/mL (≈ 2.88 µM) | 15 nM | – | 0.063 µg/mL (≈ 0.181 µM) | – | –
CCNC(=O)Nc1nc2cc(-c3ccn(C)c(=O)c3)cc(-c3ncccc3F)c2[nH]1 | < 0.008 µg/mL | 11 nM | – | – | – | 0.032 µg/mL | < 4 nM | – | – | 0.125 µg/mL (≈ 0.308 µM) | 23 nM | – | 0.016 µg/mL (≈ 0.0394 µM) | – | –
CCNC(=O)Nc1nc2cc(-c3cncnc3)ccc2[nH]1 | 0.5 µg/mL (≈ 1.77 µM) | 1100 nM | – | – | – | 4 µg/mL | 20 nM | – | – | 2 µg/mL (≈ 7.08 µM) | 49 nM | – | 4 µg/mL (≈ 14.2 µM) | – | –
CCNC(=O)Nc1nc2cc(-n3cnc(C(=O)NC4CC4)c3)cc(-c3ccccn3)c2[nH]1 | 0.002 µg/mL (≈ 0.00465 µM) | 7 nM | – | – | – | 0.25 µg/mL | < 4 nM | – | – | 0.125 µg/mL (≈ 0.29 µM) | 12 nM | – | 0.063 µg/mL (≈ 0.146 µM) | – | –
CCNC(=O)Nc1nc2cc(-c3cccnc3)cc(C(=O)NC)c2[nH]1 | 0.063 µg/mL (≈ 0.186 µM) | 150 nM | – | – | – | > 16 µg/mL | 5 nM | – | – | 16 µg/mL (≈ 47.3 µM) | 26 nM | – | 16 µg/mL (≈ 47.3 µM) | – | –
CC(=O)NC[C@H]1CN(c2ccc(N3CCOCC3)c(F)c2)C(=O)O1 [LINEZOLID] | – | – | 5.9 | 2.5 | – | – | – | 0.4 µg/mL (≈ 1.19 µM) | – | – | – | – | – | – | –
CO[C@@H]1[C@@H](OC(N)=O)[C@@H](O)[C@H](Oc2ccc3c(O)c(NC(=O)c4ccc(O)c(CC=C(C)C)c4)c(=O)oc3c2C)OC1(C)C [NOVOBIOCIN] | 2 µg/mL (≈ 3.26 µM) | – | – | – | – | > 16 µg/mL | – | – | – | 0.063 µg/mL (≈ 0.103 µM) | – | – | 0.125 µg/mL (≈ 0.204 µM) | – | –
